In general, solubility refers to the concentration that dissolves in the medium under given conditions. Lower therefore signals little dissolved substance. In general, Km refers to the substrate concentration at which the rate is half of its maximum. A word on the Vmax: it is the rate approached at saturating substrate.

The values that follow come from PMC3058861 (Archives of biochemistry and biophysics, 2010).

Series [1] concerns the target T1, hSULT2A1 (Homo sapiens, UniProt Q06520).
T1 sequence (Q06520 1-285): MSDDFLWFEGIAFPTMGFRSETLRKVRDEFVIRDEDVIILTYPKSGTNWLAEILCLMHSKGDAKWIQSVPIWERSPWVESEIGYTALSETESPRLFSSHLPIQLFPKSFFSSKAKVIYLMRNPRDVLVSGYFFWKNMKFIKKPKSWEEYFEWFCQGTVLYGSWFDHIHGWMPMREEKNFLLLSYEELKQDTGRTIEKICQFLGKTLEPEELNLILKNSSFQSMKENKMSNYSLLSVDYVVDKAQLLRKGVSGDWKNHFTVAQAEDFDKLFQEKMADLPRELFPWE
Conditions: sulfation of pregnenolone; cited from earlier work.

Series [2] has as its target T1, hSULT2A1. The experiment in a line: Ligand binding to ligand-free hSULT2A1 by intrinsic tryptophan fluorescence. Conditions: read-out: dissociation constant (hyperbolic single site); ligand-free enzyme, pH 7.0, 37 °C.
A further series has as its target T2, hSULT2A1-PAP complex (Homo sapiens, UniProt Q06520).
T2 sequence (Q06520 1-285): T1 sequence (Q06520 1-285)
The series is described as follows: Ligand binding to the hSULT2A1-PAP complex by intrinsic tryptophan fluorescence.

The next series deals with T3, hSULT2A1-DHEA complex (Homo sapiens, UniProt Q06520).
T3 sequence (Q06520 1-285): T1 sequence (Q06520 1-285)
The series is described as follows: Ligand binding to the hSULT2A1-DHEA complex by intrinsic tryptophan fluorescence. The following applies: read-out: Kd2(app); enzyme pretreated with 80 μM (0.08 mM) DHEA. Summed up: (§1)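 Purified recombinant hSULT2A1 at 25 nM (dimer basis) was equilibrated 15 min, then pretreated with 80 μM DHEA or 80 μM DHEAS. Test ligand (1.0–300 μM) was added stepwise with stirring at 37 ± 2 °C, and intrinsic tryptophan fluorescence was read after each addition. Data were fitted to a two-site Adair model, with Kd taken as the reciprocal association constants. Triplicates, mean ± SD.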

The next series concerns the target T4, hSULT2A1-DHEAS complex (Homo sapiens, UniProt Q06520).
T4 sequence (Q06520 1-285): T1 sequence (Q06520 1-285)
Format: binding. Conditions: for Kd: enzyme pretreated with 80 μM (0.08 mM) DHEAS. Summed up:
as §1

Series [3] has as its target T1, hSULT2A1. The series is described as follows: Kinetics of DHEA sulfation catalyzed by recombinant hSULT2A1. The following applies: for substrate inhibition by PAPS: 1.0-300 μM PAPS; for substrate inhibition by DHEA: 0.1-2.0 μM DHEA. Format: biochemical.
Series [4] is described as follows: Determination of DHEA solubility by light scattering. It is filed as physicochemical. Conditions: potassium phosphate buffer, pH 7, aqueous buffer.
Setting [5] is: read-out: Kd2(app), in the presence of 100 μM (0.1 mM) PAP.
Setting [6] is: 0.25-20 μM DHEA, 200 μM PAPS, pH 7.0, 37 °C, substrate inhibition equation.

Values after ≈ are worked out from the molar mass of the structure shown. Where a name gives a salt, the structure may show the parent alone. Read-outs that look alike come from different tables or passages of the source.

In the case of `CC(=O)[C@H]1CC[C@H]2[C@@H]3CC=C4C[C@@H](O)CC[C@]4(C)[C@H]3CC[C@]12C` [pregnenolone], the “catalytic efficiency (kcat/Km) with hSULT2A1 relative to hSULT2B1 and hSULT2B2” value on hSULT2A1 [1] is reported as 3-8 fold.

As for `C[C@]12CC[C@H](OS(=O)(=O)O)CC1=CC[C@@H]1[C@@H]2CC[C@]2(C)C(=O)CC[C@@H]12` [DHEAS, dehydroepiandrosterone sulfate], the Kd was found to be 7.2 ± 0.3 µM at hSULT2A1 [2]; 3.3 ± 0.2 µM on hSULT2A1-PAP complex (read-out: Kd1(app), in the presence of 100 μM (0.1 mM) PAP); 3.3 ± 0.2 µM on hSULT2A1-PAP complex (setting [5]); 3.3 ± 0.2 µM on hSULT2A1-PAP complex (read-out: Kd(app) (hyperbolic single site), in the presence of 100 μM PAP).

In the case of `Nc1ncnc2c1ncn2[C@@H]1O[C@H](COP(=O)(O)O)[C@@H](OP(=O)(O)O)[C@H]1O` [PAP, adenosine 3′,5′-diphosphate], the Kd at hSULT2A1-DHEA complex is 243 ± 27 µM; on hSULT2A1-DHEAS complex (read-out: Kd2(app)), 415 ± 75 µM.

In the case of `Nc1ncnc2c1ncn2[C@@H]1O[C@H](COP(=O)(O)OS(=O)(=O)O)[C@@H](OP(=O)(O)O)[C@H]1O` [PAPS, 3′-phosphoadenosine 5′-phosphosulfate], the results for the “substrate inhibition by PAPS” value on hSULT2A1 [3] (80 μM DHEA), on hSULT2A1 [3] (DHEA 0.1 μM - 2.0 μM) and on hSULT2A1 [3] (DHEA 5.0 μM or 20 μM) were “significant substrate inhibition”, “no indication that PAPS displayed substrate inhibition” and “did not exhibit substrate inhibition”, respectively. In addition, the “Kd2(app) relative to Kd1(app)” value on hSULT2A1-DHEAS complex (enzyme pretreated with 80 μM DHEAS) is recorded as “over 200 fold”. For the same molecule, the Kd at hSULT2A1-DHEAS complex (read-out: Kd1(app)) came to 1.3 ± 0.4 µM; on hSULT2A1-DHEAS complex (read-out: Kd2(app)), 315 ± 27 µM.

Turning to `C[C@]12CC[C@H](O)CC1=CC[C@@H]1[C@@H]2CC[C@]2(C)C(=O)CC[C@@H]12` [DHEA, dehydroepiandrosterone (5-androsten-3β-ol-17-one)], in series [4], the solubility came to 80 µM (≈ 23.1 µg/mL). Besides, the “substrate inhibition by DHEA” value on hSULT2A1 [3] (intermediate PAPS 5.0 – 60 μM) is listed as “substrate inhibition was observed”. In addition, the “substrate inhibition by DHEA” value at hSULT2A1 [3] (lowest (1.0 μM) and highest (100 and 300 μM) PAPS) is listed as “substrate inhibition was not evident”. For the same molecule, at hSULT2A1 [3] (setting [6]), the “Kis (substrate inhibition constant)” value was determined as 8 ± 3 µM, the Km stood at 0.8 ± 0.3 µM and the Vmax worked out at 245 ± 40 nmol/min/mg. For the same molecule, the Kd at hSULT2A1-PAP complex (setting [5]) worked out at 22 ± 3.2 µM.
